Reference: ChEMBL document CHEMBL3627626, “6-Substituted Pyrrolo[2,3-d]pyrimidine Thienoyl Regioisomers as Targeted Antifolates for Folate Receptor α and the Proton-Coupled Folate Transporter in Human Tumors” (J Med Chem, 2015)
Activity calls are given as the source filed them. The calls are words filed in the database; no cut-off is given here.

Experiments:
[1] = target: Folate receptor alpha (Homo sapiens) (UniProt P15328); test: Displacement of [3H]-folic acid from human FRalpha expressed in Chinese hamster RT16 cells after 15 mins relative to folic acid; assay type: cell-based
Folate receptor alpha (Homo sapiens), sequence (P15328 25-234 limits assumed): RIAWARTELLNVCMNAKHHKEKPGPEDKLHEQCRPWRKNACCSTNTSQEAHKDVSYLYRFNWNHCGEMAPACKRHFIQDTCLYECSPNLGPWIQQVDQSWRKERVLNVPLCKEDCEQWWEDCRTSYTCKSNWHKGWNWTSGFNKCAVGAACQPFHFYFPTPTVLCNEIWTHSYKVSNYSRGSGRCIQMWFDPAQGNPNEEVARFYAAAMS
Procedure, shortened: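 Competitive binding to surface folate receptor on RT16 (FRα) or D4 (FRβ) CHO cells. Cells were acid-washed (pH 3.5) to strip bound folate, then incubated in HEPES-buffered saline pH 7.4 with 50 nM [3H]folic acid plus unlabeled ligand (0–1000 nM) for 15 min at 0 °C. Bound label was normalised to protein. Affinity is the inverse molar ratio for 50% displacement, with folic acid set to 1. Mean of 4–10 experiments ±SE.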

[2] = test system: Mus musculus; test: Toxicity in folate-deficient diet fed NCR SCID mouse xenografted with human SKOV3 cells expressing RFC/PCFT/FRalpha assessed as body weight loss at 16 mg/kg, iv administered every 4 days on day 3, 7, 11 relative to control; assay type: organism-based, SK-OV-3; settings: in vivo, 96 h
Procedure, shortened: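 Ten-week-old female NCR SCID mice, fed a folate-deficient or standard folate-replete diet, were implanted subcutaneously and bilaterally with SKOV3 tumour fragments. Randomised at 5 mice/group. Dosed intravenously, 0.2 mL per injection, in 5% ethanol/1% Tween-80/0.5% NaHCO3 in water at pH 6.5, on days 3, 7 and 11. Tumours measured twice weekly and mice weighed daily. T/C taken on day 21; growth delay and log cell kill also reported.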

[3] = target: T1, Proton-coupled folate transporter (Homo sapiens) (UniProt Q96NT5); test: Binding affinity to human PCFT expressed in Chinese hamster R2/PCFT4 cells assessed as increase in intracellular drug transport at 0.5 uM at 37 degC at pH 5.5 measured over 5 mins in presence of AGF94; assay type: cell-based
T1 sequence (whole entry): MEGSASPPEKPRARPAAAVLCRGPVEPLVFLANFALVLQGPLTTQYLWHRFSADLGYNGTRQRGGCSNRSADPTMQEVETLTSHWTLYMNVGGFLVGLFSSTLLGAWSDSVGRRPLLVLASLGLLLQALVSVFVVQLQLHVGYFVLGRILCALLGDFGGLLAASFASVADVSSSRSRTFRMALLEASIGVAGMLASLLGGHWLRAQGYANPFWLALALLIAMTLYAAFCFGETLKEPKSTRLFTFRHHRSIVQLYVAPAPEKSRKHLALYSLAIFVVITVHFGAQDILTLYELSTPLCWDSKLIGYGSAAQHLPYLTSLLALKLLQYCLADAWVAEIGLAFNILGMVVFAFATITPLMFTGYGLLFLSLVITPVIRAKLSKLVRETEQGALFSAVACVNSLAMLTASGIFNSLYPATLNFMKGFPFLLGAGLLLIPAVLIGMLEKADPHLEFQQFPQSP

[4] = target: T2, Trifunctional purine biosynthetic protein adenosine-3 (Homo sapiens, UniProt P22102); test: Inhibition of GARFTase in human KB cells expressing FRalpha/PCFT/RFC assessed as incorporation of [14C(U)]-glycine into [14C]-formyl GAR preincubated for 1 hr followed by azaserine, L-glutamine, 14C(U)]-glycine addition measured after 16 hrs; assay type: cell-based
T2 sequence (P22102 whole entry): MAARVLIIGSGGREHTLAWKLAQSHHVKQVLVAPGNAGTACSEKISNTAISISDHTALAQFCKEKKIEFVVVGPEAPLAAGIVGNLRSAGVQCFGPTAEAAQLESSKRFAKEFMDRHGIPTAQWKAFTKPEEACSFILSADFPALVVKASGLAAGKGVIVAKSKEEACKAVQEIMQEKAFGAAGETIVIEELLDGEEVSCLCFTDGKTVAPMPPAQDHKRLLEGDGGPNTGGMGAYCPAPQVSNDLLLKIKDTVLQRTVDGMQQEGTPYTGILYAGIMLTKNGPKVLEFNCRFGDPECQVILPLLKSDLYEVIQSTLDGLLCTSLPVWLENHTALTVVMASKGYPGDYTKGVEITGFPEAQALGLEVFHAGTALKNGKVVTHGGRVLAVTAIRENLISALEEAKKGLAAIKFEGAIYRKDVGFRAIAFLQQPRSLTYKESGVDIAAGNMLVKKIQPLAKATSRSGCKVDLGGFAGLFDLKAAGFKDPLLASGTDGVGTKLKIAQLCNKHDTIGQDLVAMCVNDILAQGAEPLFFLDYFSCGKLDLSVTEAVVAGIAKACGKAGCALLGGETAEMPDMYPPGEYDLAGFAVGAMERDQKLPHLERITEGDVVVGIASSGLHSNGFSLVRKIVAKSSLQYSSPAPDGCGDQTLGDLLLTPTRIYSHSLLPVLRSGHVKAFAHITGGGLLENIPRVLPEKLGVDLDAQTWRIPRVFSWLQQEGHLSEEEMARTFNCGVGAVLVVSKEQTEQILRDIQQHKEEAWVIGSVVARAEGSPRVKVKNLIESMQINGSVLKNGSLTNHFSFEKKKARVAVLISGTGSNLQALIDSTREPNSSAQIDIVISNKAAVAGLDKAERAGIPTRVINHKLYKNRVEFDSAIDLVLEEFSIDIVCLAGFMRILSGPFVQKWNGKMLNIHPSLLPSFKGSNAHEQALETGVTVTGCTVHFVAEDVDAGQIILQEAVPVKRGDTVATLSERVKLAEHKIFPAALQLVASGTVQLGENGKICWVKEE
Procedure, shortened: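 In situ assay in KB cells. Cells were exposed to a range of drug concentrations with [14C]glycine for 16 h under proliferation-assay conditions, with azaserine present. Radiolabelled metabolites were extracted and separated on anion exchange columns, and [14C]formyl GAR quantified. Mean ±SE of three experiments.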

[5] = test system: R2; test: Cellular uptake in PCFT-null Chinese hamster R2 cells at 0.5 uM at 37 degC at pH 5.5 measured over 2 mins; assay type: ADME, cell-based, Cricetulus griseus; settings: r2, pH 5.5, 2 min
Procedure, shortened: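 R2/PCFT4 or PCFT-null R2 CHO cells were grown in suspension from spinner flasks. Uptake of 0.5 μM [3H]drug measured over 2 min at 37 °C in MES-buffered saline pH 5.5, with or without 10 μM unlabeled competitor. Uptake was quenched with ice-cold DPBS and cells solubilised in NaOH. Results are pmol/mg protein, mean ±SEM of three experiments.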

[6] = target: T1, Proton-coupled folate transporter (Homo sapiens); test: Binding affinity to human PCFT expressed in Chinese hamster R2/PCFT4 cells assessed as cell growth inhibition after 96 hrs by CellTiter-Blue assay in presence of 200 nM folic acid; assay type: cell-based
Procedure, shortened: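 Human-PCFT-transfected R2 CHO cells, precultured with G418, were plated at ~2500–5000 cells/well across a range of drug concentrations. Medium was folate-free RPMI 1640 (pH 7.2) with 25 nM LCV and 10% dialyzed FBS. Parallel wells received 200 nM folic acid. Incubated up to 96 h, then read with CellTiter Blue fluorescence (ex 560/em 590 nm).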

[7] = test system: IGROV-1; test: Antiproliferative activity against human IGROV1 cells after 96 hrs by CellTiter-Blue assay in presence of 200 nM folic acid; assay type: functional, cell-based; settings: IGROV-1, 96 h
[8] = target: T3, Trifunctional purine biosynthetic protein adenosine-3 (Homo sapiens) (UniProt P22102); test: Inhibition of GARFTase in human KB cells expressing FRalpha/PCFT/RFC assessed as cell growth inhibition after 96 hrs by CellTiter-Blue assay in presence of thymidine; assay type: cell-based
T3 sequence (whole entry): T2 sequence (P22102 whole entry)

[9] = test system: R2; test: Cytotoxicity against Chinese hamster R2 cells transfected with empty PCDNA3 assessed as cell growth inhibition after 96 hrs by CellTiter-Blue assay; assay type: cell-based, Cricetulus griseus

With `Nc1nc2[nH]c(CCCc3cc(C(=O)N[C@@H](CCC(=O)O)C(=O)O)cs3)cc2c(=O)[nH]1` the Activity [1] was 60%, the Activity [2] was 12.1% and the Activity [3] was “inactive”. For the same molecule, the IC50 [4] was 2.6 nM, the Drug uptake [5] was “Not Active” and the Activity [6] was “Active”. The IC50 [7] was 276 nM, the inhibition [8] was “Active” and the IC50 [9] was greater than 1000 nM.
